# Screens: PubChem BioAssay, several laboratories
# Hck-Nef inh: blocks Nef-activated human Hck kinase. Recombinant Hck-YEEI plus Nef, Z-Lyte FRET kinase assay. inhibition, % at 20 µM. hit rate 0.68% among 220,000;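 active = Hck-Nef kinase inhibition above about 50%, limit read from the data; inactive = inhibition below that limit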;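 note: 0% = DMSO with Hck plus Nef and 100% = Hck alone without Nef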
# PERK inh: human PERK inhibition, primary cell-based screen. Q9NZJ5. inhibition, % at 5.6 µM. hit rate 0.17% among 220,000. CHO PERK-DD fusion, SEAP luminescence translation reporter;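 active = inhibition above the mean inhibition of all tested compounds plus 3 SD, set separately per screening campaign, cut at about 2.9% in these data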;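 note: PERK kinase domain activated by AP20187 dimerizer at 100 nM; 0% = DMSO with dimerizer and 100% = rapamycin at 8.4 µM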
# Target sequence (Q9NZJ5 whole entry, looked up, the tested form may be a part): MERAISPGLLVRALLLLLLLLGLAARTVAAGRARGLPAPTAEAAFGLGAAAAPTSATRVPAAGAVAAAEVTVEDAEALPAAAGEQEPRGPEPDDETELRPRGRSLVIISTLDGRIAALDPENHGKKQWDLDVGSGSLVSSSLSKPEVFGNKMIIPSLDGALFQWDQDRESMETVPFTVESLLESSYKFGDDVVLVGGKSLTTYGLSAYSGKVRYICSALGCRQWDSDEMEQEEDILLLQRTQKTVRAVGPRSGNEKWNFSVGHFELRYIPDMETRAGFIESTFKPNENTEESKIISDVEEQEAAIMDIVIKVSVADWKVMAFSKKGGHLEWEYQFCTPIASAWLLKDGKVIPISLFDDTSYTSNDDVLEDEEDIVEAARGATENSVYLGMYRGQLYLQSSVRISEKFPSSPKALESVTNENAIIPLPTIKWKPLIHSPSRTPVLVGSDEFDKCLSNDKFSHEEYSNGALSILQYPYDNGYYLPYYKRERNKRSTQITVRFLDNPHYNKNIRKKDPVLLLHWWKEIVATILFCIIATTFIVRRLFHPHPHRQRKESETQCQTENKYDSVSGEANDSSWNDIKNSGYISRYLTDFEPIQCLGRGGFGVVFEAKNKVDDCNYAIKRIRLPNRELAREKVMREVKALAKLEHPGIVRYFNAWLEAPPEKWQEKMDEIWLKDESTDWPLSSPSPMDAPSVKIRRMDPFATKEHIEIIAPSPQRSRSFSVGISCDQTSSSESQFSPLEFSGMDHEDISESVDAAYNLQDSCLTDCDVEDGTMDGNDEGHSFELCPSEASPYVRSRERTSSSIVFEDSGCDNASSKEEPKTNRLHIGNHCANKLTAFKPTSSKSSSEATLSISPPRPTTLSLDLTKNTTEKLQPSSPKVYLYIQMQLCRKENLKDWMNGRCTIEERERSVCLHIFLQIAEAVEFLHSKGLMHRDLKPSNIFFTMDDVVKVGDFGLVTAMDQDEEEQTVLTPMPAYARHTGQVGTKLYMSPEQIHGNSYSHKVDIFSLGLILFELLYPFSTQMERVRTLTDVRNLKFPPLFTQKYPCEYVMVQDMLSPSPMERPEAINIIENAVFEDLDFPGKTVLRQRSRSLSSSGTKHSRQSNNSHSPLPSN
# Runt-SMMHC FRET: blocks binding of human RUNX1 Runt domain to CBFb-SMMHC | Cerulean-Runt/Venus-CBFb-SMMHC FRET ratio 530/480, 1 h | hit rate 0.74% among 220,000 | Q01196+Q13951 | inhibition, % at 20 µM;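 active = mean inhibition across duplicate retests at 20 µM reaching about 50%, limit read from the data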;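 note: 0% = DMSO wells and 100% = wells with excess untagged CBFb-SMMHC; inhibitors lower the FRET ratio by blocking Runt binding to CBFb-SMMHC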
# RanGTP-Impb inh: disruptors of Ran-importin-beta complex formation – biochemical, FRET, CFP-Ran, YFP-importin-beta, homogeneous, primary screen; AID 2216; inhibition, % (test concentration not listed); cell-free CFP-Ran/YFP-importin-beta FRET ratio; hit rate 1.1% among 300,000;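 active = more than half of the replicate wells show a fall in the fluorescence ratio signal beyond about 16%, limit read from the data, passing the limit was not always enough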;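 note: 0% = DMSO wells and 100% = Ran loaded with GDP instead of GTP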
# Runt-CBFb FRET: Runt domain-CBFb interaction inhibition. inhibition, % at 20 µM. hit rate 0.46% among 220,000. Cerulean-Runt/Venus-CBFb FRET ratio 530/480, 1 h. Q01196+Q13951;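 active = inhibition over about 50% at 20 µM in the single-dose screen, limit read from the data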;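 note: 0% = DMSO wells and 100% = excess unlabeled CBFb competitor control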
#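 Assay system: Cerulean-Runt domain / Medium: Tris 50 mM pH 7.5, KCl, K2SO4, 0.01% BSA / Timing: protein complex preformed 1 h, compound exposure 1 h, room temperature, dark / Measured by: FRET, excitation 422 nm, emission at 530 and 480 nm / Evaluation: loss of energy transfer signal / Control set: 5 µM unlabeled CBFb as full-inhibition high control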
# eIF4E-4G inh: blocks eIF4E binding to eIF4G; P63073+Q04637; TR-FRET eIF4E-eIF4GI(517-606) binding, 2 h; inhibition, % at 21.7 µM; hit rate 0.37% among 220,000;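 active = inhibition above about 30%, limit read from the data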;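 note: 0% = full FRET control wells and 100% = background wells lacking eIF4GI fragment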
# * hit, by the source's call; ? = inconclusive; nt = no result given; ! = not active in a repeat; [ ] = dose if it differs, or a comment. This is a sample that favours compounds with a hit; in the whole collection about 2.2% have one here.
SMILES,Hck-Nef inh,PERK inh,Runt-SMMHC FRET,RanGTP-Impb inh,Runt-CBFb FRET,eIF4E-4G inh
O=C(O)CNc1ccccc1C(=O)O,-5.7,3.0*,-3.3,3.7,-0.2,-2.7
CCn1c(SCC(=O)Nc2ccccc2OC)nc2ccccc2c1=O,-19.9,-1.0,0.4,-1.2,-1.1,69.0*[fluorescence artefact?]
Cc1cccn2c(=O)c3cc(C(=O)NCCN4CCOCC4)c(=N)n(CCc4ccccc4)c3nc12,61.3*,-1.3,41.4,185.3*,11.2,5.3
Cc1cc(C)n(CC2CC(=O)N(c3ccc(F)c(Cl)c3)C2=O)n1 (stereo not drawn),0.2,-0.7,-7.7,nt,-3.6,3.5
COc1ccc(-c2c(C)nn3c(N)c(C#N)cnc23)cc1OC,18.9,1.3,-3.0,5.8,-2.1,38.2*
COc1ccc(CCc2nnc(NS(C)(=O)=O)s2)cc1,nt,nt,nt,27.4*,nt,nt
CC1C=CCC2C(=O)N(c3ccc(OC(=O)c4cccs4)cc3)C(=O)C12 (stereo not drawn),17.3,0.1,-1.0,5.9,-0.2,4.9
CCOC(=O)C(C)Oc1ccccc1C1NC(=O)NC(C)=C1C(=O)Nc1ccc(C)c(C)c1 (stereo not drawn),-0.1,-0.3,1.4,-3.0,-1.9,-4.5
CCCCNC(=O)c1cc2c(=O)n3cccc(C)c3nc2n1C,nt,nt,19.3,nt,5.1,nt
CCCS(=O)(=O)c1cscc1NC(=O)c1c(-c2c(F)cccc2Cl)noc1C,3.1,0.1,0.4,1.7,-0.9,2.1
S=C1N(c2ccccc2)CN(CCN2CCOCC2)CN1c1ccccc1,0.5,1.3,-1.8,-2.1,-0.8,38.9*
CC(=O)N1CCN(CC(=O)Nc2sccc2C#N)CC1,-5.7,0.1,-4.1,-1.7,0.0,3.0
Cc1c(/C(O)=C2/C(=O)C(=O)N(CCN3CCOCC3)C2c2ccccn2)cnn1-c1ccccc1 (stereo not drawn),-17.8,1.1,18.0,34.6*,12.4,0.5
Cc1nn(C)cc1C1C2=C(CC(C)(C)CC2=O)N(c2ccccc2)C2=C1C(=O)CC(C)(C)C2,16.7,-1.1,3.5,12.1,0.3,1.3
Cc1ccc2nc(CSc3nc(C)cc(C)c3C#N)[nH]c2c1,0.0,-1.2,7.4,29.0*,1.9,-0.5
COc1cc(/C=C2\SC(=O)N(c3cccc(Cl)c3)C2=O)cc([N+](=O)[O-])c1O,45.3,0.5,-11.7,nt,-0.3,61.3*
Cc1nn2c(N)c(C#N)cnc2c1-c1ccc(Cl)cc1,8.4,0.5,-10.2,5.3,2.3,-7.9
CCOC(=O)C1CCCCN1C(=O)CCn1nnnc1CN1CCOCC1 (stereo not drawn),nt,nt,nt,3.6,nt,nt
CCOCCCNC(=S)NCCc1ccccc1,2.1,0.6,2.2,0.5,1.3,10.9
CN(C)CCCC(C)(O)C(C)(C)c1ccccc1 (stereo not drawn),3.3,2.3,-2.8,-3.2,73.4*,1.3
Cc1ccn(CCC(=O)O)n1,-1.7,0.9,-1.8,-1.0,2.5,2.6
Cc1c2cc(O)c(=O)cc-2oc2cc(O)c(O)cc12,39.8,0.7,-168.2,-1.0,0.9,34.7*![fluorescence artefact?]
Cc1c(NC(=O)CN2C(=O)C3C4C=CC(C4)C3C2=O)c(=O)n(-c2ccccc2)n1C (stereo not drawn),-0.3,-1.4,34.0,9.3,11.5,-7.6
CCOC(=O)c1[nH]c2ccccc2c1NC(=O)c1ccc(S(=O)(=O)N2CCOCC2)cc1,5.6,-0.4,-0.1,0.3,-4.1,6.3
CN1CCC2(CC1)C1CN(C)CC=C1C(C#N)=C(N)C2(C#N)C#N (stereo not drawn),7.5,1.3,75.2*,42.6*,70.9*!,1.0
SMILES,Hck-Nef inh,PERK inh,Runt-SMMHC FRET,RanGTP-Impb inh,Runt-CBFb FRET,eIF4E-4G inh
Cc1cccc(-n2c(O)c(C=Nc3ccccc3O)c3ccccc3c2=O)n1,2.7,-2.2,7.3,30.2*,0.6,2.9
O=C1CC(N2CCN(Cc3ccc4c(c3)OCO4)CC2)C(=O)N1c1cccc2ccccc12 (stereo not drawn),24.5,0.8,nt,?,nt,-0.5
CC(=O)NCCn1c(SCC(=O)NC2CCCCC2)nc2ccccc2c1=O,0.4,1.5,0.2,18.1*,0.6,2.9
C=CCn1c(-c2ccoc2)n[nH]c1=S,-0.9,0.5,1.3,-1.8,4.3,65.2*
CCOc1ccc(N2C(=O)c3cccnc3C2Nc2ccc(Cl)cc2)cc1 (stereo not drawn),-2.2,-1.5,-2.0,2.1,-2.8,-11.5
Nc1cccc2c(=O)c3ccccc3[nH]c12,nt,nt,nt,63.7*,nt,nt
Cn1c(CN(O)S(=O)(=O)c2ccc(Cl)cc2)nnc1C(F)(F)F,nt,nt,nt,-3.7,nt,nt
c1ccc(-c2cn3nc(-c4ccccc4)cnc3n2)cc1,2.5,1.6,0.1,nt,0.4,5.2
COc1ccc(S(=O)(=O)N(CCc2ccccc2)CC(=O)O)cc1Cl,-8.7,2.1,-4.4,2.7,-5.6,5.5
O=C(Nc1ccc(N2CCCC2)cc1)C(Cl)c1ccccc1 (stereo not drawn),-2.6,0.5,-3.9,1.6,-3.0,-2.0
CCOc1cc(C(=O)Nc2ccc3c4c(cccc24)C(=O)N3CC)cc(OCC)c1OCC,6.0,-1.1,-112.1,-23.6,-42.5,59.0*
Cc1cccn2c(=O)c3cc(C(=O)NCCCOC(C)C)sc3nc12,nt,nt,nt,-1.1,nt,nt
COC(=O)C1=CN(C2CCCCC2)C=C(C(=O)OC)C1c1ccc2c(c1)OCO2,20.8,0.6,74.9*,2.8,28.3,-2.4
CCOC(=O)c1cc(C(=O)NCc2ccc(Cl)cc2Cl)nn1C,0.3,-0.4,-1.8,0.4,-6.0,1.1
COc1ccc(-c2cc([C@H]3[C@@H]4C=CCC[C@@]4(C)C(=O)N3Cc3ccccc3)ccc2F)cc1,4.5,nt,6.0,-11.1,0.5,44.8*
CC(C)OC(=O)Cn1c(-c2ccccc2)c(-c2ccccc2)nnc1=O,nt,nt,nt,-1.6,nt,nt
Cc1ccc([N+](=O)[O-])cc1N=C(c1cccc([N+](=O)[O-])c1)N1CCOCC1,-0.7,9.5*,-1.9,5.5,-0.8,-3.2
COC(=O)c1ccccc1NC(=O)NC1CCN(Cc2ccccc2)CC1,0.2,-0.2,-2.7,-1.2,90.9*,5.6
O=C(O)c1ccc2c(c1)C(=O)N(c1cccc(-c3nc4ccccc4s3)c1)C2=O,35.4,0.6,-11.5,?,1.0,46.3*
CCC(NC(=O)Nc1cc(C)on1)(C(F)(F)F)C(F)(F)F,22.7,3.2*,-0.3,2.8,-1.1,-3.1
CC(C)CC(=O)N1CCC(N2CCN(c3ccccc3)CC2)CC1,-0.2,0.8,-0.3,-2.7,0.9,50.2*
Cc1c(NC(=O)CN2C(=O)NC(CCc3ccccc3)C2=O)c(=O)n(-c2ccccc2)n1C (stereo not drawn),-7.3,0.8,2.3,34.2*,0.3,3.5
NS(=O)(=O)c1cccc(NC(=S)NCc2ccccc2)c1,21.7,1.5,3.2,-3.4,-1.0,-2.0
CC1(C)CC(=O)C=C(Nc2ccc(C(=O)O)cc2)C1,-0.4,0.8,0.4,29.0*,1.6,3.8
CCOC(=O)c1cc2c(=O)n3ccccc3nc2n(Cc2ccco2)c1=NC(=O)c1cccnc1,11.8,-0.3,46.5,2.7,52.0*,5.3
